Our source for the Inhibition, logP and ILS values is ChEMBL document CHEMBL1121438, “Synthesis and antitumor activity of analogues of the antitumor antibiotic chartreusin” (J Med Chem, 1980).

Data set [1] concerns L1210. The experiment in a line: Evaluated for growth inhibition against cultured L1210 cells after 48 hour drug exposure in trial 1 at a dose of 1.44*10e-8. The class given is functional, Mus musculus.
The subject of data set [2] is L1210. The experiment in a line: Evaluated for growth inhibition against cultured L1210 cells after 48 hour drug exposure in trial 2 at a dose of 1.44*10e-9. The class given is functional, Mus musculus.
Data set [3] relates to L1210. The experiment in a line: Evaluated for growth inhibition against cultured L1210 cells after 48 hour drug exposure in trial 1 at a dose of 1.44*10e-9. The class given is functional, Mus musculus.
Data set [4] in a line: Partition coefficient (logP). The class given is physicochemical. The conditions noted are these: octanol/water.
For data set [5], the system named is L1210. The experiment in a line: Evaluated for growth inhibition against cultured L1210 cells after 48 hour drug exposure in trial 2 at a dose of 1.44*10e-8. The class given is functional, Mus musculus.
The subject of data set [6] is L1210. The experiment in a line: Evaluated for growth inhibition against cultured L1210 cells after 48 hour drug exposure in trial 1 at a dose of 1.65*10e-9. The class given is functional, Mus musculus.
For data set [7], the system named is L1210. The experiment in a line: Evaluated for growth inhibition against cultured L1210 cells after 48 hour drug exposure in trial 2 at a dose of 1.65*10e-8. The class given is functional, Mus musculus.
Data set [8] concerns L1210. The experiment in a line: Evaluated for growth inhibition against cultured L1210 cells after 48 hour drug exposure in trial 2 at a dose of 1.65*10e-9. The class given is functional, Mus musculus.
Data set [9] concerns L1210. The experiment in a line: Evaluated for growth inhibition against cultured L1210 cells after 48 hour drug exposure in trial 1 at a dose of 1.65*10e-8. The class given is functional, Mus musculus.
Data set [10] concerns Mus musculus. The experiment in a line: Evaluated % increase in life span in vivo against P388 Murine leukemia cells in trial 1 at a dose of 200 mg/kg. The class given is functional. In a few lines:
(§1)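 Male CDF1 mice (17-22 g) inoculated ip with 10^6 P388 cells on day 0. Six animals per dose level. Activity is the median increase in life span over untreated controls (% ILS); body weight change of test vs control measured on days 1 and 5.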

Data set [11] has as its system Mus musculus. The experiment in a line: Evaluated % increase in life span in vivo against P388 Murine leukemia cells in trial 2 at a dose of 12.5 mg/kg. The class given is functional. In a few lines:
as §1

In data set [12] the test system is Mus musculus. The experiment in a line: Evaluated % increase in life span in vivo against P388 Murine leukemia cells in trial 1 at a dose of 12.5 mg/kg. The class given is functional. A digest of the protocol:
as §1

Data set [13] has as its system Mus musculus. The experiment in a line: Evaluated % increase in life span in vivo against P388 Murine leukemia cells in trial 1 at a dose of 50 mg/kg. The class given is functional. In a few lines:
as §1

For data set [14], the system named is L1210. The experiment in a line: Evaluated for growth inhibition against cultured L1210 cells after 48 hour drug exposure in trial 1 at a dose of 1.45*10e-8. The class given is functional, Mus musculus.
Data set [15] has as its system Mus musculus. The experiment in a line: Evaluated % increase in life span in vivo against P388 Murine leukemia cells in trial 2 at a dose of 50 mg/kg. The class given is functional. A digest of the protocol:
as §1

In data set [16] the test system is Mus musculus. The experiment in a line: Evaluated % increase in life span in vivo against P388 Murine leukemia cells in trial 2 at a dose of 25 mg/kg. The class given is functional. A digest of the protocol: as §1
In data set [17] the test system is Mus musculus. The experiment in a line: Evaluated % increase in life span in vivo against P388 Murine leukemia cells in trial 2 at a dose of 100 mg/kg. The class given is functional. A digest of the protocol: as §1
Data set [18] deals with L1210. The experiment in a line: Evaluated for growth inhibition against cultured L1210 cells after 48 hour drug exposure in trial 2 at a dose of 1.45*10e-8. The class given is functional, Mus musculus.
Data set [19] relates to Mus musculus. The experiment in a line: Evaluated % increase in life span in vivo against P388 Murine leukemia cells in trial 1 at a dose of 25 mg/kg. The class given is functional. In a few lines: as §1
For data set [20], the system named is Mus musculus. The experiment in a line: Evaluated % increase in life span in vivo against P388 Murine leukemia cells in trial 1 at a dose of 100 mg/kg. The class given is functional. In a few lines:
as §1

Data set [21] relates to L1210. The experiment in a line: Evaluated for growth inhibition against cultured L1210 cells after 48 hour drug exposure in trial 2 at a dose of 1.45*10e-9. The class given is functional, Mus musculus.
Data set [22] relates to L1210. The experiment in a line: Evaluated for growth inhibition against cultured L1210 cells after 48 hour drug exposure in trial 1 at a dose of 1.45*10e-9. The class given is functional, Mus musculus.
In data set [23] the test system is Mus musculus. The experiment in a line: Evaluated % increase in life span in vivo against P388 Murine leukemia cells in trial 2 at a dose of 200 mg/kg. The class given is functional. A digest of the protocol:
as §1

Data set [24] in a line: Partition coefficient determined using pi values. The class given is physicochemical. The conditions noted are these: octanol/water. In a few lines: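 Calculated log P: the aglycon value was summed with the π value of the glycosyl substituent, using literature −2.84 for O-β-glucosyl and −3.24 for maltosyl.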
The nature of data set [25]: Partition coefficient (logP) (HPLC). The class given is physicochemical. The note with it: octanol/water. In a few lines: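 Relative log P by the reversed-phase LC method of McCall: octadecylsilyl column eluted with acetonitrile–water (1:1). The system was calibrated with a reference compound of known octanol/water log P, and log P values were derived from elution times.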

One may read the Inhibition as the relative decrease from the control value, in per cent. Low values mean little suppression, high ones strong suppression. Usually logP stands for the decadic logarithm of the partition coefficient of the neutral form, usually between octanol and water. Low values mean lower lipophilicity, high ones higher lipophilicity. In the case of `Cc1ccc2oc(=O)c3c(O)c4cccc(O[C@H]5O[C@H](C)[C@H](O)[C@H](O)[C@H]5O)c4c4oc(=O)c1c2c34`, the Inhibition in data set [1] came to 100%; in data set [2], 65%; in data set [3] it was 71%; in data set [5], 100%. The same molecule gave a logP in data set [4] of 2.07.

Take `Cc1ccc2oc(=O)c3c(O)c4cccc(O)c4c4oc(=O)c1c2c34`: the Inhibition came out at 0% in [6], 58% in data set [7], 7% in [8] and 57% in [9]. Besides, in [4], the logP came to 4.19.

Broadly, the ILS is the gain in survival time of treated over control animals, in per cent. Lower therefore signals a small benefit in survival. In the case of `CO[C@H]1[C@@H](O)[C@@H](C)O[C@H](O[C@H]2[C@@H](Oc3cccc4c(O)c5c(=O)oc6ccc(C)c7c(=O)oc(c34)c5c67)O[C@H](C)[C@H](O)[C@@H]2O)[C@@H]1O`, the increase in lifespan (ILS) at 200 mg/kg in data set [10] was found to be 43%; in data set [23], 58%. Moreover, the ILS at 12.5 mg/kg was 17% in data set [11] and 46% in data set [12]. Besides, the results for the ILS at 50 mg/kg in data set [13] and in data set [15] were 60% and 54%, respectively. For the same molecule, the Inhibition is given as 100% in data set [14], 100% in data set [18], 32% in [21] and 21% in data set [22]. Also, the ILS at 25 mg/kg is 56% in [16] and 47% in data set [19]. For the same molecule, the increase in lifespan (ILS) at 100 mg/kg in data set [17] amounted to 45%; in [20], 93%. The molecule also had a logP in [4] of 1.8.

Consider `Cc1ccc2oc(=O)c3c(O)c4cccc(O[C@H]5O[C@H](CO)[C@@H](O)[C@H](O)[C@H]5O)c4c4oc(=O)c1c2c34`, for which the Inhibition in data set [14] is given as 100%; in [18] it was 97%; in [21], 47%; in data set [22] it was 59%. In addition, the logP stood at 1.35 in data set [24] and 1.82 in data set [25].
